What is called MIC80 is an inhibitory concentration at the 80% level, which refers to growth in some studies and to a panel of isolates in others. Usually MIC50 stands for the lowest concentration that inhibits either 50% of growth or 50% of the strains tested, depending on the study. The term MIC denotes the smallest concentration in the dilution series that meets the test's criterion for growth inhibition. A higher MIC goes with a less susceptible organism.

What all share (assay type): functional
In one assay the test system is Enterobacter cloacae. The experiment in a line: Potentiation of rifampicin-induced antibacterial activity against Enterobacter cloacae 117029 assessed as fold reduction in rifampicin MIC at 7.5 uM incubated for 18 hrs by broth dilution method. A digest of the protocol:
(§1)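 Antibiotic MIC determined by CLSI broth microdilution (MHB, 5 × 10^5 CFU/mL, 18 h, 37 °C), once alone and once with a fixed concentration of the adjuvant. Potentiation is the ratio of the antibiotic MIC alone to its MIC in the presence of the adjuvant.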

Assay [1] relates to Pseudomonas aeruginosa. The experiment in a line: Potentiation of minocycline-induced antibacterial activity against MDR/XDR Pseudomonas aeruginosa isolate 101243 devoid of GyrA T83I mutant assessed as fold reduction in minocycline MIC at 7.5 uM incubated for 18 hrs by broth microdilution method. A general note: Broth dilution looks for growth in wells or tubes with falling amounts of substance.

Assay [2] deals with Pseudomonas aeruginosa. Kind of assay: Potentiation of minocycline-induced antimicrobial activity against MDR/XDR Pseudomonas aeruginosa isolate 100036 harboring GyrA Thr83Ile mutant assessed as minocycline MIC80 incubated for 18 hrs by broth microdilution method (reference value: 32 microg/ml). The following applies: isolate 100036, 18 h.
Assay [3] relates to Pseudomonas aeruginosa. Kind of assay: Potentiation of rifampicin-induced antimicrobial activity against MDR/XDR Pseudomonas aeruginosa isolate 101885 harboring GyrA Thr83Ile mutant assessed as rifampicin MIC50 incubated for 18 hrs by broth microdilution method (reference value: 8 microg/ml). The conditions noted are these: isolate 101885, 18 h.
Assay [4] relates to Acinetobacter baumannii. The experiment in a line: Antimicrobial activity against multidrug-resistant Acinetobacter baumannii AB030 incubated for 18 hrs by broth dilution method. The following applies: AB030, 18 h. In outline:
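Broth microdilution per CLSI: overnight cultures set to 0.5 McFarland in saline, diluted 1:50 in Mueller-Hinton broth to a final 5 × 10^5 CFU/mL, added to 2-fold serial dilutions, incubated 18 h at 37 °C; MIC is the lowest concentration without visible turbidity, confirmed at 590 nm.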

Assay [5] relates to Pseudomonas aeruginosa. The experiment in a line: Potentiation of minocycline-induced antimicrobial activity against MDR/XDR Pseudomonas aeruginosa isolate PA262-101856 harboring GyrA Thr83Ile mutant assessed as minocycline MIC50 incubated for 18 hrs by broth microdilution method (reference value: 16 microg/ml). The following applies: isolate PA262-101856, 18 h.
The test system of assay [6] is Acinetobacter baumannii. Kind of assay: Potentiation of rifampicin-induced antibacterial activity against multidrug-resistant Acinetobacter baumannii 110193 assessed as fold reduction in rifampicin MIC at 7.5 uM incubated for 18 hrs by broth dilution method. A digest of the protocol: (§2)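 CLSI broth microdilution. Overnight cultures were set to 0.5 McFarland in saline, diluted 1:50 in Mueller-Hinton broth to a final 5 × 10^5 CFU/mL, and incubated 18 h at 37 °C against 2-fold antibiotic dilutions. A fixed adjuvant level was present throughout. MIC = lowest concentration with no visible turbidity, confirmed at 590 nm. Potentiation = fold drop in antibiotic MIC versus antibiotic alone.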

The subject of assay [7] is Pseudomonas aeruginosa. The experiment in a line: Potentiation of rifampicin-induced antibacterial activity against MDR/XDR Pseudomonas aeruginosa isolate 91433 devoid of GyrA T83I mutant assessed as fold reduction in rifampicin MIC at 7.5 uM incubated for 18 hrs by broth microdilution method. In outline:
as §2

In assay [8] the test system is Pseudomonas aeruginosa. Kind of assay: Potentiation of rifampicin-induced antimicrobial activity against MDR/XDR Pseudomonas aeruginosa isolate 100036 harboring GyrA Thr83Ile mutant assessed as rifampicin MIC80 incubated for 18 hrs by broth microdilution method (reference value: 16 microg/ml). The conditions noted are these: isolate 100036, 18 h.
Assay [9] deals with Acinetobacter baumannii. The experiment in a line: Potentiation of rifampicin-induced antibacterial activity against multidrug-resistant Acinetobacter baumannii AB030 assessed as fold reduction in rifampicin MIC at 7.5 uM incubated for 18 hrs by broth dilution method. A digest of the protocol:
as §2

Assay [10] has as its system Pseudomonas aeruginosa. Kind of assay: Potentiation of rifampicin-induced antimicrobial activity against MDR/XDR Pseudomonas aeruginosa isolate PA259-96918 harboring GyrA Thr83Ile mutant assessed as rifampicin MIC80 incubated for 18 hrs by broth microdilution method (reference value: 16 microg/ml). The following applies: isolate PA259-96918, 18 h.
In assay [11] the test system is Acinetobacter baumannii. Kind of assay: Synergistic antibacterial activity against multidrug-resistant Acinetobacter baumannii AB027 assessed as fractional inhibitory concentration index in presence of rifampicin incubated for 18 hrs by broth dilution method.
For assay [12], the system named is Klebsiella pneumoniae. The experiment in a line: Potentiation of minocycline-induced antibacterial activity against Klebsiella pneumoniae 116381 assessed as fold reduction in minocycline MIC at 7.5 uM incubated for 18 hrs by broth dilution method. In outline:
as §1

The subject of assay [13] is Pseudomonas aeruginosa. Kind of assay: Potentiation of minocycline-induced antibacterial activity against MDR/XDR Pseudomonas aeruginosa isolate 101885 harboring GyrA T83I mutant assessed as fold reduction in minocycline MIC at 9 uM incubated for 18 hrs by broth microdilution method.
The subject of assay [14] is Pseudomonas aeruginosa. Kind of assay: Potentiation of minocycline-induced antibacterial activity against MDR/XDR Pseudomonas aeruginosa isolate 101243 devoid of GyrA T83I mutant assessed as fold reduction in minocycline MIC at 9 uM incubated for 18 hrs by broth microdilution method.
Assay [15] concerns Pseudomonas aeruginosa. The experiment in a line: Potentiation of moxifloxacin-induced antibacterial activity against MDR/XDR Pseudomonas aeruginosa isolate 101243 devoid of GyrA T83I mutant assessed as fold reduction in moxifloxacin MIC at 9 uM incubated for 18 hrs by broth microdilution method. A digest of the protocol:
as §2

In assay [16] the test system is Escherichia coli. Kind of assay: Potentiation of minocycline-induced antibacterial activity against Escherichia coli 94474 assessed as fold reduction in minocycline MIC at 4.1 uM incubated for 18 hrs by broth dilution method. A digest of the protocol: as §1
Assay [17] deals with Escherichia coli. The experiment in a line: Synergistic antibacterial activity against Escherichia coli 107115 assessed as fractional inhibitory concentration index in presence of rifampicin incubated for 18 hrs by broth dilution method. A digest of the protocol:
(§3)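 Checkerboard titration of the adjuvant against the antibiotic, run under the CLSI microdilution conditions (MHB, 5 × 10^5 CFU/mL, 18 h, 37 °C). Each agent's FIC is its MIC in combination divided by its MIC alone; FICI is the sum of the two FICs. FICI ≤0.5 was read as synergy, >0.5–4.0 as no interaction, and >4.0 as antagonism.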

Assay [18] concerns Pseudomonas aeruginosa. Kind of assay: Antimicrobial activity against XDR Pseudomonas aeruginosa isolate PA264 infected in Galleria mellonella larvae assessed as survival rate at 50 mg/kg co-administered with 50 mg/kg rifampicin at 2 hrs post-inoculation measured after 24 hrs relative to control. A digest of the protocol:
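G. mellonella larvae were injected with ~5 CFU of P. aeruginosa PA264 (10 µL of 5 × 10^2 CFU/mL in PBS) and held 2 h at 37 °C. A single 10 µL injection followed: monotherapy or rifampicin + compound (25+25, 50+50 or 75+75 mg/kg), with PBS as control. Larvae kept at 37 °C were scored every 6 h to 24 h; dead = no response to touch. n = 30 (two runs of 15); Kaplan-Meier.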

In assay [19] the test system is Klebsiella pneumoniae. Kind of assay: Synergistic antibacterial activity against Klebsiella pneumoniae 113250 assessed as fractional inhibitory concentration index in presence of rifampicin incubated for 18 hrs by broth dilution method. In outline: as §3
Assay [20] concerns Escherichia coli. The experiment in a line: Potentiation of rifampicin-induced antibacterial activity against Escherichia coli ATCC 25922 assessed as fold reduction in rifampicin MIC at 2.0 uM incubated for 18 hrs by broth dilution method. A digest of the protocol: as §1
For assay [21], the system named is Klebsiella pneumoniae. Kind of assay: Synergistic antibacterial activity against Klebsiella pneumoniae 113250 assessed as fractional inhibitory concentration index in presence of minocycline incubated for 18 hrs by broth dilution method. In outline: as §3
Assay [22] has as its system Escherichia coli. Kind of assay: Synergistic antibacterial activity against Escherichia coli 94474 assessed as fractional inhibitory concentration index in presence of rifampicin incubated for 18 hrs by broth dilution method. A digest of the protocol: as §3

`COc1c(N2C[C@@H]3CCCN(CCCCCCCCCCCCO[C@@H]4[C@@H](O)[C@H](N)C[C@H](N)[C@H]4O[C@H]4O[C@H](CN)[C@@H](O)C[C@H]4N)[C@@H]3C2)c(F)cc2c(=O)c(C(=O)O)cn(C3CC3)c12.Cl.Cl.Cl.Cl.Cl`: the “fold change (FC)” value in the assay with Enterobacter cloacae is “>=128”; in the assay on Pseudomonas aeruginosa [1], 16; in the assay on Acinetobacter baumannii [6], 32; with Pseudomonas aeruginosa [7], 128; with Acinetobacter baumannii [9] it was 32; with Klebsiella pneumoniae [12], 16. In addition, the results for the MIC80 with Pseudomonas aeruginosa [2], with Pseudomonas aeruginosa [8] and in the assay with Pseudomonas aeruginosa [10] were 1 µg/mL, 0.13 µg/mL and 0.13 µg/mL, respectively. The MIC50 came to 0.06 µg/mL in the assay on Pseudomonas aeruginosa [3] and 0.5 µg/mL with Pseudomonas aeruginosa [5]. This molecule registered a minimal inhibitory concentration (MIC) in the assay with Acinetobacter baumannii [4] greater than 16 µg/mL. Also, the “fractional inhibitory concentration index (FICI)” value in the assay on Acinetobacter baumannii [11] is reported as 0.031 - 0.047.
On to `Cl.Cl.Cl.Cl.Cl.Cl.NC[C@H]1O[C@H](O[C@H]2[C@H](OCCCCCCCCCCN3CCN(Cc4cccc5ccccc45)CC3)[C@@H](O)[C@H](N)C[C@@H]2N)[C@H](N)C[C@@H]1O`, for which the “fold change (FC)” value in the assay on Pseudomonas aeruginosa [13] amounted to 64; in the assay with Pseudomonas aeruginosa [14], 8; in the assay with Pseudomonas aeruginosa [15], 8.
For the molecule `Cl.Cl.Cl.Cl.Cl.NC[C@H]1O[C@H](O[C@H]2[C@H](OCCCCCCCCCCCCN3CCN(c4cc5c(cc4F)c(=O)c(C(=O)O)cn5C4CC4)CC3)[C@@H](O)[C@H](N)C[C@@H]2N)[C@H](N)C[C@@H]1O`, the “fold change (FC)” value with Escherichia coli [16] is 16; in the assay with Escherichia coli [20], 128. The “fractional inhibitory concentration index (FICI)” value in the assay on Escherichia coli [17] was 0.015 - 0.02; with Klebsiella pneumoniae [19], 0.039; in the assay on Klebsiella pneumoniae [21], 0.504; in the assay on Escherichia coli [22], 0.004 - 0.035. For the same molecule, the survival at 50 mg/kg in the assay on Pseudomonas aeruginosa [18] is 33%.

The record behind these values is ChEMBL document CHEMBL4354800, “Amphiphilic nebramine-based hybrids Rescue legacy antibiotics from intrinsic resistance in multidrug-resistant Gram-negative bacilli” (Eur J Med Chem, 2019).
